According to ChEMBL document CHEMBL4385606, “3,5,7-Substituted Pyrazolo[4,3- d]pyrimidine Inhibitors of Cyclin-Dependent Kinases and Their Evaluation in Lymphoma Models” (J Med Chem, 2019):
pIC50: −log10 of the molar value.

Key:
[1] = biological target: Cyclin-dependent kinase 2/cyclin E1 (Homo sapiens, UniProt P24941); assay: Inhibition of His-tagged CDK2/Cyclin-E1 (unknown origin) expressed in baculovirus infected Sf9 insect cells using histone H1 as substrate measured in presence of [gamma-33P]ATP; assay type: cell-based
HT = assay: Antiproliferative activity against human HT cells measured after 72 hrs by calcein AM dye-based fluorescence assay; assay type: functional
Method in brief: (§1)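 Cells exposed in triplicate to six concentrations for 72 h; calcein AM added for 1 h, live-cell fluorescence read at 485/538 nm (ex/em). GI50 taken from dose-response curves.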

[2] = Antiproliferative activity against human OCI-Ly2 cells measured after 72 hrs by calcein AM dye-based fluorescence assay; assay type: functional; method in brief: as §1
[3] = Antiproliferative activity against human Mino cells measured after 72 hrs by calcein AM dye-based fluorescence assay; assay type: functional; method in brief: as §1
[4] = biological target: Cyclin-dependent kinase 4/cyclin D1 (Homo sapiens, UniProt P11802); assay: Inhibition of recombinant human N-terminal GST-fused CDK4 (S4 to E303 residues)/cyclin D1 (Q4 to I295 residues) expressed in baculovirus infected Sf9 insect cells using RPPTLSPIPHIPR as substrate measured in presence of [gamma-33P]ATP
Method in brief: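 CDK/cyclin complexes tested in triplicate at minimum; IC50 values reported from those replicate determinations.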

CDK9/cyclin T1 = CDK9/cyclin T1 (Homo sapiens, UniProt P50750); assay: Inhibition of recombinant human N-terminal GST-His6-fused CDK9 (M1 to F372 residues)/N-terminal His6-tagged cyclin T1 (M1 to K726 residues) expressed in baculovirus infected Sf9 insect cells using (YSPTSPS)2KK as substrate measured in presence of [gamma-33P]ATP
Chain of CDK9/cyclin T1 (O60563 whole entry, the tested form may be a part): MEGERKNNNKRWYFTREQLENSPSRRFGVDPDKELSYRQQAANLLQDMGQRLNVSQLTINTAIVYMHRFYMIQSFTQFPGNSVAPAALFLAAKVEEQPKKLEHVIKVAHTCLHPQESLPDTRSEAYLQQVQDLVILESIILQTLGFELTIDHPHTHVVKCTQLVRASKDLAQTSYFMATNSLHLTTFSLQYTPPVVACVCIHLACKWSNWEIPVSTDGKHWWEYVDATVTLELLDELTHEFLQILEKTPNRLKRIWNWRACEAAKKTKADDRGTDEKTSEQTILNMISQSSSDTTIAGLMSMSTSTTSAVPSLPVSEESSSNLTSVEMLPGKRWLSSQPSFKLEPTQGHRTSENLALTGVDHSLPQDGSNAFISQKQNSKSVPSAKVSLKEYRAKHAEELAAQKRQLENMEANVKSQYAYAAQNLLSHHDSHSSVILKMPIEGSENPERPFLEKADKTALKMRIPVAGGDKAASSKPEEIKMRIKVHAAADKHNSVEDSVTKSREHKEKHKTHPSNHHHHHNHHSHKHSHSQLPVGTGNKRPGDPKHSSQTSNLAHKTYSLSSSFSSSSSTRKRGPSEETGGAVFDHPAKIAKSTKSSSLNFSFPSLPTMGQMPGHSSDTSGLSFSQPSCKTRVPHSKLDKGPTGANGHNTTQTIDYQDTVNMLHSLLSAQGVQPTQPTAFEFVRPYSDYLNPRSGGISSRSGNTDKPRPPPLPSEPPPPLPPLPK
Chain of CDK9/cyclin T1 (P50750 whole entry, the tested form may be a part): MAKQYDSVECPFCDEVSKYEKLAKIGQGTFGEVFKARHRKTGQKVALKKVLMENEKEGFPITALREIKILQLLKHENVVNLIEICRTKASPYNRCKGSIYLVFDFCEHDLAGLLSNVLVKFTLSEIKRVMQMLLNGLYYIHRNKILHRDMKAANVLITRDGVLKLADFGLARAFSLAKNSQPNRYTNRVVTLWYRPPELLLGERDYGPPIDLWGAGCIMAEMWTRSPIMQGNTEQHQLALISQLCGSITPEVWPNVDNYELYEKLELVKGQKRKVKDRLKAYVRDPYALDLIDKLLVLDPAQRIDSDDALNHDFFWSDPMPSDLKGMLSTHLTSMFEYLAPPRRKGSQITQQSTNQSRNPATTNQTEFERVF

Chain of Cyclin-dependent kinase 4/cyclin D1 (P11802 whole entry, the tested form may be a part): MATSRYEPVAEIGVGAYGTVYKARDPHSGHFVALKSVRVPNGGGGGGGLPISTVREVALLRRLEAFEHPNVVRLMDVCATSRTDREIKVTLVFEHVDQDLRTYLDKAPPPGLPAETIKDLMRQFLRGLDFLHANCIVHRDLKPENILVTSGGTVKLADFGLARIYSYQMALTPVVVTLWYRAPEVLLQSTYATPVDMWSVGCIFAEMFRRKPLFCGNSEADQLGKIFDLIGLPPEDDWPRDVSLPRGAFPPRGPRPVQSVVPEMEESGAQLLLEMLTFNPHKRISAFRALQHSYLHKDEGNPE
Chain of Cyclin-dependent kinase 4/cyclin D1 (P24385 whole entry, further chain, the tested form may be a part): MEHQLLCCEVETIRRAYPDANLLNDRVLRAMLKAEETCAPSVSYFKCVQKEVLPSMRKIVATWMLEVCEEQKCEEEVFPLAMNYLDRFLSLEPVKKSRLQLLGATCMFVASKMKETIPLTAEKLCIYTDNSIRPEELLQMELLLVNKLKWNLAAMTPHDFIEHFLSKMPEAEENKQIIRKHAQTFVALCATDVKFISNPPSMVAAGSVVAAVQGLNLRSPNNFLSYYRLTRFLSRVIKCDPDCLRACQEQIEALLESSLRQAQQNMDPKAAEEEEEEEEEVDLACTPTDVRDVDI

Row | SMILES | pIC50 [1] | pIC50 [4] | pIC50 (CDK9/cyclin T1) | GI50 (HT) | GI50 [2] | GI50 [3]
1 | CC(C)c1n[nH]c2c(NCc3ccc(-c4ccccn4)cc3)nc(SCCn3ccnc3)nc12 | 7.49 |  |  | 0.155 µM | 0.145 µM | 0.135 µM
2 | CC(C)c1n[nH]c2c(NCc3ccc(-c4ccccn4)cc3)nc(SC3CCCCC3O)nc12 (configuration not stated) | 6.87 |  |  | 0.636 µM | 0.68 µM | 0.53 µM
3 | CC(C)c1n[nH]c2c(NCc3ccc(-c4ccccn4)cc3)nc(SCC(O)C(F)(F)F)nc12 (configuration not stated) | 6.88 |  |  | 0.69 µM | 0.585 µM | 0.641 µM
4 | CC(C)c1n[nH]c2c(NCc3ccc(-c4ccccn4)cc3)nc(SCC(O)CN3CCOCC3)nc12 (configuration not stated) | 6.81 |  |  | 0.2 µM | 0.2 µM | 0.243 µM
5 | CC(C)c1n[nH]c2c(NCc3ccc(-c4ccccn4)cc3)nc(SCCN(C)C)nc12 | 7.11 |  |  | 0.054 µM | 0.061 µM | 0.093 µM
6 | CSc1nc(NCc2ccc(-c3ccccn3)cc2)c2[nH]nc(C(C)C)c2n1 |  |  |  | 0.783 µM | 1.21 µM | 1.05 µM
7 | CC(=O)NCCSc1nc(NCc2ccc(-c3ccccn3)cc2)c2[nH]nc(C(C)C)c2n1 | 7.39 |  |  | 0.071 µM | 0.054 µM | 0.042 µM
8 | C=CC(=O)N1CCC[C@@H](n2nc(-c3ccc(Oc4ccccc4)cc3)c3c(N)ncnc32)C1 [IBRUTINIB] |  |  |  | 15.9 µM | 18.9 µM | 10.7 µM
9 | CCC(CO)Sc1nc(NCc2ccc(-c3ccccn3)cc2)c2[nH]nc(C(C)C)c2n1 (configuration not stated) | 6.82 |  |  | 0.255 µM | 0.181 µM | 0.119 µM
10 | CC(C)c1n[nH]c2c(NCc3ccc(-c4ccccn4)cc3)nc(SC3CCCC3O)nc12 (configuration not stated) | 7.28 |  |  | 0.567 µM | 0.373 µM | 0.45 µM
11 | CC[C@H](CO)Nc1nc(NCc2ccc(-c3ccccn3)cc2)c2ncn(C(C)C)c2n1 |  | 4.58 | 6.57 | 0.263 µM | 0.307 µM | 0.202 µM
12 | CCC(O)CSc1nc(NCc2ccc(-c3ccccn3)cc2)c2[nH]nc(C(C)C)c2n1 (configuration not stated) | 7.41 |  |  | 0.273 µM | 0.28 µM | 0.427 µM
13 | CC(C)c1n[nH]c2c(NCc3ccc(-c4ccccn4)cc3)nc(SC(CO)C(C)C)nc12 (configuration not stated) | 7.11 |  |  | 0.98 µM | 1 µM | 1.31 µM
14 | CC(C)c1n[nH]c2c(NCc3ccc(-c4ccccn4)cc3)nc(SCC(O)CN)nc12 (racemic) | 7.51 |  |  | 0.055 µM | 0.055 µM | 0.064 µM
15 | C=CCSc1nc(NCc2ccc(-c3ccccn3)cc2)c2[nH]nc(C(C)C)c2n1 | 7.00 |  |  | 1.01 µM | 0.858 µM | 0.923 µM
16 | CC(C)c1n[nH]c2c(NCc3ccc(-c4ccccn4)cc3)nc(SCCCN(C)C)nc12 | 7.00 |  |  | 0.105 µM | 0.109 µM | 0.076 µM
17 | CC(C)c1n[nH]c2c(NCc3ccc(-c4ccccn4)cc3)nc(S)nc12 | 6.25 |  |  | 2.76 µM | 3.24 µM | 2.18 µM
18 | CC(C)c1n[nH]c2c(NCc3ccc(-c4ccccn4)cc3)nc(SCCNC(=N)N)nc12 | 7.52 |  |  | 0.39 µM | 0.812 µM | 0.39 µM
19 | COCSc1nc(NCc2ccc(-c3ccccn3)cc2)c2[nH]nc(C(C)C)c2n1 | 7.23 |  |  | 0.34 µM | 0.285 µM | 0.243 µM
20 | CC(C)c1n[nH]c2c(NCc3ccc(-c4ccccn4)cc3)nc(SC3CCCCC3N)nc12 (configuration not stated) | 7.28 |  |  | 0.139 µM | 0.136 µM | 0.157 µM
21 | CSCCSc1nc(NCc2ccc(-c3ccccn3)cc2)c2[nH]nc(C(C)C)c2n1 | 6.86 |  |  | 0.975 µM | 0.668 µM | 0.773 µM
22 | CC(C)c1n[nH]c2c(NCc3ccc(-c4ccccn4)cc3)nc(SCC(O)CN3CCNCC3)nc12 (configuration not stated) | 6.77 |  |  | 0.332 µM | 0.435 µM | 0.767 µM

Further lines, with some results ahead:

Row | pIC50 [1] | pIC50 [4] | pIC50 (CDK9/cyclin T1) | SMILES | GI50 (HT) | GI50 [2] | GI50 [3]
23 | 7.52 |  |  | CC(C)c1n[nH]c2c(NCc3ccc(-c4ccccn4)cc3)nc(SCC(C)(C)O)nc12 | 0.507 µM | 0.61 µM | 0.477 µM
24 | 7.57 |  |  | CC(C)c1n[nH]c2c(NCc3ccc(-c4ccccn4)cc3)nc(SCC(N)=O)nc12 | 0.192 µM | 0.163 µM | 0.197 µM
25 | 7.96 |  |  | CC(C)c1n[nH]c2c(NCc3ccc(-c4ccccn4)cc3)nc(SC[C@H](O)CN)nc12 | 0.063 µM | 0.099 µM | 0.051 µM
26 | 7.74 |  |  | CC(C)c1n[nH]c2c(NCc3ccc(-c4ccccn4)cc3)nc(SCCNC(N)=O)nc12 | 0.24 µM | 0.198 µM | 0.136 µM
27 | 8.00 |  |  | CC(C)c1n[nH]c2c(NCc3ccc(-c4ccccn4)cc3)nc(SCC(O)CO)nc12 (configuration not stated) | 0.021 µM | 0.022 µM | 0.01 µM
28 | 7.72 |  |  | CC(C)c1n[nH]c2c(NCc3ccc(-c4ccccn4)cc3)nc(SCCC(N)=O)nc12 | 0.12 µM | 0.084 µM | 0.081 µM
29 | 7.92 |  |  | CC(O)CSc1nc(NCc2ccc(-c3ccccn3)cc2)c2[nH]nc(C(C)C)c2n1 (configuration not stated) | 0.062 µM | 0.152 µM | 0.081 µM
30 | 7.92 |  |  | CC(C)c1n[nH]c2c(NCc3ccc(-c4ccccn4)cc3)nc(SCC(N)CN)nc12 (configuration not stated) | 0.48 µM | 0.78 µM | 0.77 µM
31 | 7.89 |  |  | CNCCSc1nc(NCc2ccc(-c3ccccn3)cc2)c2[nH]nc(C(C)C)c2n1 | 0.056 µM | 0.092 µM | 0.04 µM
32 | 7.70 |  |  | CC(C)c1n[nH]c2c(NCc3ccc(-c4ccccn4)cc3)nc(SCC(C)(C)N)nc12 | 0.085 µM | 0.1 µM | 0.064 µM
33 | 7.66 |  |  | CC(C)c1n[nH]c2c(NCc3ccc(-c4ccccn4)cc3)nc(SCCCN)nc12 | 0.12 µM | 0.151 µM | 0.156 µM
34 | 8.52 |  |  | CC(C)c1n[nH]c2c(NCc3ccc(-c4ccccn4)cc3)nc(SC(C)C(C)O)nc12 (configuration not stated) | 0.19 µM | 0.141 µM | 0.16 µM
35 | 8.52 |  |  | CC(C)c1n[nH]c2c(NCc3ccc(-c4ccccn4)cc3)nc(SCCO)nc12 | 0.048 µM | 0.05 µM | 0.04 µM
36 | 7.72 |  |  | CC(C)c1n[nH]c2c(NCc3ccc(-c4ccccn4)cc3)nc(SCC3CNC(=O)O3)nc12 (configuration not stated) | 0.08 µM | 0.053 µM | 0.069 µM
37 | 7.68 |  |  | CC(C)c1n[nH]c2c(NCc3ccc(-c4ccccn4)cc3)nc(SCCCO)nc12 | 0.109 µM | 0.102 µM | 0.089 µM
